Data on 24 molecules can be found in ChEMBL document CHEMBL4627290, “Synthesis and biological evaluation of chepraecoxin A derivatives as α-glucosidase inhibitors” (Bioorg Med Chem Lett, 2020).

Broadly, the inhibition is the drop in the measured response relative to a control, in per cent. As a reminder, the IC50 is the concentration that gives 50% inhibition. The low end stands for greater potency, the high end for weaker potency. In general, Ki refers to a measure of affinity in units of concentration, obtained from inhibition or displacement. Read a high Ki as weaker binding.

A short description of test [1]: Inhibition of alpha-glucosidase (unknown origin) at 500 uM relative to control. The following applies: Homo sapiens. Put shortly: (§1)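 Single-point screen at 500 μM inhibitor, with acarbose as positive control. Derivatives exceeding 50% inhibition were taken on to a dose-response series at several concentrations to derive IC50. Values are mean ± SD, n = 3.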
The nature of test [2]: Inhibition of alpha-glucosidase (unknown origin). Set-up: species or system Homo sapiens. Put shortly:
as §1

Test [3] is described as follows: Potency index, ratio of chepraecoxinA IC50 to test compound IC50 for inhibition of alpha-glucosidase (unknown origin). To be noted: Homo sapiens.
Test [4] in a line: Non-competitve inhibition of alpha-glucosidase (unknown origin) by Dixon-plot analysis. Set-up: species or system Homo sapiens. A digest of the protocol: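 Kinetic study run at varied substrate concentrations. Inhibition type was assigned from a Lineweaver-Burk plot (Vm and Km compared), and the inhibition constant Ki was read from a Dixon plot.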

The structures appear in SMILES notation.

For the molecule `CCCCCCCCCCCCCCCCCC(=O)O[C@H]1CC[C@@](C)(C(=O)O)[C@H]2CC[C@@]34C[C@H](CC[C@H]3[C@]12C)[C@@H](C)C4`, the inhibition in test [1] was 94.2%. Also, the half-maximal inhibitory concentration (IC50) in test [2] worked out at 32 µM.
For the molecule `CCCCCCCC(=O)O[C@H]1CC[C@@](C)(C(=O)O)[C@H]2CC[C@@]34C[C@H](CC[C@H]3[C@]12C)[C@@H](C)C4`, in test [1], the inhibition was found to be 95.5%. Half-maximal inhibition in test [2] (IC50) required 22.8 µM.
Consider `CC(=O)O[C@H]1CC[C@@](C)(C(=O)O)[C@H]2CC[C@@]34C[C@H](CC[C@H]3[C@]12C)[C@@H](C)C4`, for which the Ratio IC50 in test [3] was determined as 2. The inhibition in test [1] worked out at 98.4%. Moreover, half-maximal inhibition in test [2] (IC50) required 146 µM.
As for `C[C@H]1C[C@@]23CC[C@H]4[C@@](C)([C@@H](OC(=O)c5ccccc5)CC[C@@]4(C)C(=O)O)[C@@H]2CC[C@H]1C3`, in test [2], the midpoint of inhibition, the IC50, lay at 45.4 µM.
The molecule `CC(=O)O[C@H]1CC[C@@](C)(C(=O)O)[C@H]2CC[C@]34CC(=O)[C@@H](CC[C@H]3[C@]12C)C4` gave an inhibition in test [1] of 78.8%. The IC50 in test [2] came to 262 µM.
The molecule `COC(=O)[C@]1(C)CC[C@H](OC(C)=O)[C@@]2(C)[C@@H]3CC[C@H]4C[C@@]3(CC[C@@H]21)C[C@@H]4C` returned an inhibition in test [1] of 11.4%.
In the case of `C=C1C(=O)[C@@]23CC[C@H]4[C@@](C)([C@@H](OC(C)=O)CC[C@@]4(C)C(=O)O)[C@@H]2CC[C@H]1C3`, the inhibition in test [1] amounted to 18.6%.
With `CCCCC/C=C/C(=O)O[C@H]1CC[C@@](C)(C(=O)O)[C@H]2CC[C@@]34C[C@H](CC[C@H]3[C@]12C)[C@@H](C)C4`, the Ratio IC50 in test [3] turned out to be 17. Also, the inhibition in test [1] came out at 91.8%. This molecule also yielded an IC50 in test [2] of 16.9 µM.
`C[C@H]1C[C@@]23CC[C@H]4[C@@](C)([C@@H](OC(=O)C5CCCCC5)CC[C@@]4(C)C(=O)O)[C@@H]2CC[C@H]1C3`: the Ratio IC50 in test [3] is 17. In test [4], this molecule showed a Ki of 19.4 µM. This molecule showed an IC50 in test [2] of 16.1 µM.
For the molecule `C[C@H]1C[C@@]23CC[C@H]4[C@](C)([C@@H]2CC[C@H]1C3)[C@@H](O)CC[C@@]4(C)C(=O)O`, in test [1], the inhibition stood at 17.3%.
Consider `C=C1C[C@@]23CC[C@H]4[C@@](C)([C@@H](OC(C)=O)CC[C@@]4(C)C(=O)O)[C@@H]2CC[C@H]1C3`, for which the inhibition in test [1] worked out at 95%. The same molecule displayed an IC50 in test [2] of 274 µM.
Consider `C=C1C[C@@]23CC[C@H]4[C@@](C)(C(=O)CC[C@@]4(C)C(=O)O)[C@@H]2CC[C@H]1C3`, for which the inhibition in test [1] was 19.4%.
`C[C@H]1C[C@@]23CC[C@H]4[C@@](C)([C@@H](OC(=O)/C=C/c5ccccc5)CC[C@@]4(C)C(=O)O)[C@@H]2CC[C@H]1C3`: the Ratio IC50 in test [3] was 17. This molecule gave an IC50 in test [2] of 17.1 µM.
Molecule `CC(=O)O[C@H]1CC[C@@](C)(C(=O)O)[C@H]2CC[C@@]34C[C@H](CC[C@H]3[C@]12C)[C@@]1(CO1)C4` displayed an inhibition in test [1] of 9.6%.
Still for that read-out and setting: the value for `C[C@H]1C[C@@]23CC[C@H]4[C@@](C)(C(=O)CC[C@@]4(C)C(=O)O)[C@@H]2CC[C@H]1C3` was 13.2%.
In turn, `C[C@H]1O[C@H](O[C@H]2[C@H](O)[C@@H](O)[C@@H](O[C@H]3[C@H](O)[C@@H](O)C(O)O[C@@H]3CO)O[C@@H]2CO)[C@H](O)[C@@H](O)[C@@H]1N[C@H]1C=C(CO)[C@@H](O)[C@H](O)[C@H]1O` (stereo not given in full) [ACARBOSE] returned an inhibition in test [1] of 79.8%. Further, the IC50 in test [2] is 130 µM.
The corresponding values for `CCCC(=O)O[C@H]1CC[C@@](C)(C(=O)O)[C@H]2CC[C@@]34C[C@H](CC[C@H]3[C@]12C)[C@@H](C)C4` are 98% and 48.4 µM.
`C=C1C[C@@]23CC[C@H]4[C@@](C)([C@@H](OC(C)=O)CC[C@@]4(C)C(=O)OC)[C@@H]2CC[C@H]1C3` gave an inhibition in test [1] of 45.4%.
On the same count and under the same terms, the value for `CC(=O)O[C@H]1CC[C@@](C)(C(=O)O)[C@H]2CC[C@@]34C[C@H](CC[C@H]3[C@]12C)[C@@](O)(CO)C4` was 7.5%.
`C=C1C[C@@]23CC[C@H]4[C@](C)([C@@H]2CC[C@H]1C3)[C@@H](O)CC[C@@]4(C)C(=O)O` had an inhibition in test [1] of 52%. In addition, half-maximal inhibition in test [2] (IC50) was put at 538 µM.
As for `C=C1[C@H]2CC[C@@H]3[C@@](CC[C@H]4[C@@]3(C)[C@@H](OC(C)=O)CC[C@@]4(C)C(=O)O)(C2)[C@H]1O`, the inhibition in test [1] was 22.1%.
As for `C=C1C[C@@]23CC[C@H]4[C@@](C)(/C(=N/O)CC[C@@]4(C)C(=O)O)[C@@H]2CC[C@H]1C3`, the inhibition in test [1] turned out to be 77.2%. In test [2], half-maximal inhibition (IC50) was put at 330 µM.
As to `C[C@H]1C[C@@]23CC[C@H]4[C@@](C)([C@@H](OC(=O)CCC(=O)O)CC[C@@]4(C)C(=O)O)[C@@H]2CC[C@H]1C3`, in test [1], the inhibition was 17.8%.
In turn, `C[C@H]1C[C@@]23CC[C@H]4[C@@](C)([C@@H](OC(=O)c5cccnc5)CC[C@@]4(C)C(=O)O)[C@@H]2CC[C@H]1C3` showed an inhibition in test [1] of 93%. The same molecule returned an IC50 in test [2] of 71.4 µM.
